ChEMBL document CHEMBL1137225, “Synthesis of analogues of Congo red and evaluation of their anti-prion activity” (2004)

Experiments:
Format in all cases: functional
[1] = target: Major prion protein (Mus musculus) (UniProt P04925); experiment: Inhibition of PrPC polymerization by PrP-res at 100 uM; parameters: scale not given: the % may be the effect or the level left
In short: (§1)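 Substrate recombinant mouse PrP refolded without metal ions (50 μg), preincubated with compound (100 μM) in 500 μL H2O pH 6.5 for 30 min; seeded with aged Mn2+-refolded mouse PrP (10 μg). Turbidity read at 325 nm (5-mm cuvette) immediately and after 5 min; absorbance increase expressed as percentage of DMSO control.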

[2] = target: Major prion protein (Mus musculus) (UniProt P04925); experiment: Inhibition of PrP-res formation in SMB (Scrapie mouse brain) cells at 10 uM
In short: (§2)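 Persistently scrapie-infected mouse SMB cells in 199 medium with 10% FCS, 5% newborn calf serum, 37 °C, 5% CO2; plated at 50% confluency, attached 24 h, then given fresh medium with compound diluted from 10 mM DMSO stock for 4 days. Lysates digested with proteinase K (80 μg/mL, 1 h, 37 °C); PrP-res detected by DR1 western blot, ECL, densitometry.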

[3] = (§3) Compound was tested for the inhibition of PrP-res formation in SMB cells at 50 uM; details: Mus musculus; in short: as §2
[4] = Effective dose required for the inhibition of PrP-res formation in SMB cells; details: Mus musculus, read-out: ED50 (the source's name); in short: as §2
[5] = system: SMB; experiment: as §3; details: Mus musculus; in short: as §2
[6] = Compound was tested for the inhibition of PrP-res formation in SMB cells at 2 uM; details: Mus musculus; in short: as §2
[7] = Compound was tested for the ability to inhibit the polymerization of PrPC by PrP-res at 100 uM; value ranges from 17-50 %; parameters: scale not given: the % may be the effect or the level left; in short: as §1
[8] = Effective dose required for the inhibition of PrP-res formation in SMB cells; value ranges from 25-50 nM; details: Mus musculus, read-out: ED50 (the source's name); in short: as §2

Chain of Major prion protein (Mus musculus) (P04925 whole entry): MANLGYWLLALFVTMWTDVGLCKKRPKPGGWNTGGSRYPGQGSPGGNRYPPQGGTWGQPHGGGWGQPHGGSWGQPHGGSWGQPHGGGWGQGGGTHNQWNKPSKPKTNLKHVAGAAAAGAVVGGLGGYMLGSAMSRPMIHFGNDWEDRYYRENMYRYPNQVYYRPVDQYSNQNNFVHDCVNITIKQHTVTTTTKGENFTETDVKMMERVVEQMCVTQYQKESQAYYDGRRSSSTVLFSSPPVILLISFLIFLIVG

| Structure (SMILES) | Control [1] | inhibition [2] | also measured |
| --- | --- | --- | --- |
| CCOC(=O)c1cc(/N=C/c2ccc(/C=N/c3ccc(O)c(C(=O)OCC)c3)cc2)ccc1O | 60% | Negative |  |
| Cc1ccc(/N=C/c2ccc(/C=N/c3ccc(C)cc3O)cc2)c(O)c1 | 230% | Negative |  |
| O=C(O)c1ccc(NCc2ccc(CNc3ccc(C(=O)O)cc3O)cc2)c(O)c1 | 79% | Negative |  |
| O=C(Nc1ccccc1)c1ccc(C(=O)Nc2ccccc2)cc1 | 54% | Negative |  |
| COc1cc(NC(=O)c2ccc(-c3ccc(C(=O)Nc4ccc(C(=O)O)c(OC)c4)cc3)cc2)ccc1C(=O)O | 472% | Negative |  |
| COc1ccc(C(=O)O)cc1NS(=O)(=O)c1ccc(-c2ccc(S(=O)(=O)Nc3cc(C(=O)O)ccc3OC)cc2)cc1 | 62% | Negative | inhibition at 50 µM [3]: 33% |
| O=[N+]([O-])c1ccc(/N=C/c2ccc(/C=N/c3ccc([N+](=O)[O-])cc3O)cc2)c(O)c1 | 109% | Negative |  |
| COC(=O)c1ccc(/N=C/c2ccc(/C=N/c3ccc(C(=O)OC)c(O)c3)cc2)cc1O | 113% | Negative |  |
| Oc1ccccc1/N=C/c1ccc(-c2ccc(/C=N/c3ccccc3O)cc2)cc1 | 281% | Negative |  |
| COC(=O)c1cc(NC(=O)c2ccc(C(=O)Nc3cc(C(=O)OC)cc(C(=O)OC)c3)cc2)cc(C(=O)OC)c1 | 147% | Positive | EC50 [4]: 250 nM |
| COC(=O)c1ccc(OC)c(/N=C/c2ccc(-c3ccc(/C=N/c4cc(C(=O)OC)ccc4OC)cc3)cc2)c1 |  | Negative |  |
| COC(=O)c1ccc(OC)c(NS(=O)(=O)c2ccc(-c3ccc(S(=O)(=O)Nc4cc(C(=O)OC)ccc4OC)cc3)cc2)c1 | 77% | Negative | inhibition [5]: Negative |
| COC(=O)c1ccc(NC(=O)c2ccc(-c3ccc(C(=O)Nc4ccc(C(=O)OC)c(O)c4)cc3)cc2)cc1O | NR | Negative |  |
| O=C(Nc1ccc([N+](=O)[O-])cc1O)c1ccc(C(=O)Nc2ccc([N+](=O)[O-])cc2O)cc1 | 15% | Negative |  |
| O=C(O)c1ccc(/N=C/c2ccc(/C=N/c3ccc(C(=O)O)cc3O)cc2)c(O)c1 | 35% | Negative | inhibition [5]: Negative |
| COC(=O)c1ccc(/N=C/c2ccc(-c3ccc(/C=N/c4ccc(C(=O)OC)cc4O)cc3)cc2)c(O)c1 | 49% | Negative | inhibition at 50 µM [3]: 53% |
| O=C(Oc1ccccc1)c1ccc(NS(=O)(=O)c2ccc(-c3ccc(S(=O)(=O)Nc4ccc(C(=O)Oc5ccccc5)c(O)c4)cc3)cc2)cc1O | 90% | Negative | inhibition [5]: Negative |
| COC(=O)c1ccc(/N=C/c2ccc(/C=N/c3ccc(C(=O)OC)cc3O)cc2)c(O)c1 | 140% | Negative | inhibition [5]: Negative |
| Oc1ccc(/C=C/c2ccc(/C=C/c3ccc(O)cc3)cc2)cc1 |  |  | inhibition at 2 µM [6]: 5% |
| O=C(O)c1cc(NS(=O)(=O)c2ccc(-c3ccc(S(=O)(=O)Nc4cc(C(=O)O)cc(C(=O)O)c4)cc3)cc2)cc(C(=O)O)c1 | 2% | Negative | inhibition [5]: Negative |
| CCOC(=O)c1ccc(/N=C/c2ccc(/C=N/c3ccc(C(=O)OCC)c(O)c3)cc2)cc1O | 92% | Negative |  |
| Oc1ccccc1/N=C/c1ccc(/C=N/c2ccccc2O)cc1 | 85% | Negative |  |
| O=C(O)c1ccc(/N=C/c2ccc(-c3ccc(/C=N/c4ccc(C(=O)O)cc4O)cc3)cc2)c(O)c1 | 62% | Positive |  |
| N#Cc1ccc(NC(=O)c2ccc(-c3ccc(C(=O)Nc4ccc(C#N)cc4)cc3)cc2)cc1 | 196% | Negative |  |
| Oc1ccc(/N=C/c2ccc(-c3ccc(/C=N/c4ccc(O)cc4)cc3)cc2)cc1 | 104% | Positive | EC50 [4]: 250 nM |
| N#Cc1ccc(/N=C/c2ccc(/C=N/c3ccc(C#N)cc3)cc2)cc1 | 81% | Positive | EC50 [4]: 500 nM |
| COC(=O)c1cc(NC(=O)c2ccc(-c3ccc(C(=O)Nc4ccc(O)c(C(=O)OC)c4)cc3)cc2)ccc1O | 249% | Positive | EC50 [4]: 5000 nM |

| Structure (SMILES) | Control [1] | inhibition [2] | also measured |
| --- | --- | --- | --- |
| Oc1ccc(/N=C/c2ccc(/C=N/c3ccc(O)cc3)cc2)cc1 | 240% | Negative |  |
| O=C(O)c1ccc(/N=C/c2ccc(/C=N/c3ccc(C(=O)O)cc3)cc2)cc1 | 12% | Negative |  |
| O=C(Nc1ccc([N+](=O)[O-])cc1O)c1ccc(-c2ccc(C(=O)Nc3ccc([N+](=O)[O-])cc3O)cc2)cc1 | 160% | Negative |  |
| O=C(O)c1ccc(NS(=O)(=O)c2ccc(-c3ccc(S(=O)(=O)Nc4ccc(C(=O)O)cc4O)cc3)cc2)c(O)c1 | 12% | Negative | inhibition [5]: Negative |
| O=C(Oc1ccccc1)c1ccc(/N=C/c2ccc(/C=N/c3ccc(C(=O)Oc4ccccc4)c(O)c3)cc2)cc1O | 113% | Negative | inhibition [5]: Negative |
| COC(=O)c1ccc(OC)c(/N=C/c2ccc(/C=N/c3cc(C(=O)OC)ccc3OC)cc2)c1 | 47% | Negative | inhibition [5]: Negative |
| Oc1ccccc1NCc1ccc(CNc2ccccc2O)cc1 | 240% | Positive | EC50 [4]: 2500 nM |
| COC(=O)c1ccc(NC(=O)c2ccc(C(=O)Nc3ccc(C(=O)OC)cc3)cc2)cc1 | 100% | Negative |  |
| C(=N\c1ccccc1)/c1ccc(-c2ccc(/C=N/c3ccccc3)cc2)cc1 | 315% | Negative |  |
| O=C(O)c1cc(/C=C/c2ccc(/C=C/c3ccc(O)c(C(=O)O)c3)cc2)ccc1O | 72% | Negative | inhibition at 50 µM [3]: 3% |
| O=C(Nc1ccccc1)c1ccc(-c2ccc(C(=O)Nc3ccccc3)cc2)cc1 | 171% | Negative |  |
| N#Cc1ccc(/N=C/c2ccc(/C=N/c3ccc(C#N)c4ccccc34)cc2)c2ccccc12 | 148% | Negative |  |
| O=C(O)c1cc(NC(=O)c2ccc(C(=O)Nc3cc(C(=O)O)cc(C(=O)O)c3)cc2)cc(C(=O)O)c1 | 1% | Negative |  |
| N#Cc1ccc(NC(=O)c2ccc(C(=O)Nc3ccc(C#N)cc3)cc2)cc1 | 68% | Negative |  |
| COC(=O)c1ccc(OC)c(NC(=O)c2ccc(C(=O)Nc3cc(C(=O)OC)ccc3OC)cc2)c1 | 70% | Negative |  |
| COC(=O)c1ccc(NC(=O)c2ccc(-c3ccc(C(=O)Nc4ccc(C(=O)OC)c(OC)c4)cc3)cc2)cc1OC | 70% | Positive | EC50 [4]: 250 nM |
| COC(=O)c1ccc(OC)c(NCc2ccc(CNc3cc(C(=O)OC)ccc3OC)cc2)c1 | 20% | Positive | EC50 [4]: 250 nM |
| COC(=O)c1ccc(NS(=O)(=O)c2ccc(-c3ccc(S(=O)(=O)Nc4ccc(C(=O)OC)cc4O)cc3)cc2)c(O)c1 | 30% | Negative | inhibition at 50 µM [3]: 77% |
| COC(=O)c1ccc(NC(=O)c2ccc(C(=O)Nc3ccc(C(=O)OC)cc3O)cc2)c(O)c1 | 62% | Positive | EC50 [4]: 5000 nM |
| COC(=O)c1ccc(NCc2ccc(CNc3ccc(C(=O)OC)cc3O)cc2)c(O)c1 | 166% | Positive | EC50 [4]: 75 nM |
| C(=N\c1ccccc1)/c1ccc(/C=N/c2ccccc2)cc1 |  | Negative |  |
| O=C(O)c1ccc(C/N=C/c2ccc(/C=N/Cc3ccc(C(=O)O)cc3)cc2)cc1 | 117% | Negative |  |
| O=C(O)c1cc(/N=C/c2ccc(/C=N/c3ccc(O)c(C(=O)O)c3)cc2)ccc1O | 53% | Negative |  |
| O=C(Nc1ccccc1O)c1ccc(-c2ccc(C(=O)Nc3ccccc3O)cc2)cc1 | 430% | Negative |  |
| COC(=O)c1ccc(NC(=O)c2ccc(-c3ccc(C(=O)Nc4ccc(C(=O)OC)cc4O)cc3)cc2)c(O)c1 |  | Positive | Control [7]: 50%; EC50 [8]: 50 nM |
| COc1ccc(C(=O)O)cc1/N=C/c1ccc(/C=N/c2cc(C(=O)O)ccc2OC)cc1 | 11% | Negative |  |
| COC(=O)c1cc(/N=C/c2ccc(/C=N/c3ccc(O)c(C(=O)OC)c3)cc2)ccc1O |  | Negative |  |
